ChEMBL document CHEMBL1135730, “Nanomolar small molecule inhibitors for alphav(beta)6, alphav(beta)5, and alphav(beta)3 integrins” (J Med Chem, 2002)

Columns and labels:
Integrin alpha-V/beta-3 [1] = biological target: T1, Integrin alpha-V/beta-3 (Homo sapiens, UniProt P05106+P06756); experiment: Inhibition of integrin alpha-v/beta-3 mediated M21 cell adhesion to vitronectin with monoclonal antibody P1F6; format: functional, cell-based
Method in brief: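 M21 human melanoma cells were freshly harvested and plated on vitronectin-coated surfaces into serial inhibitor dilutions, with αvβ5-blocking mAb P1F6 present so attachment is αvβ3-dependent. Attached cells were counted after 1 h by lysosomal hexosaminidase. IC50 by curve fitting, mean of two independent determinations.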

Integrin alpha-V/beta-5 [2] = biological target: T2, Integrin alpha-V/beta-5 (Homo sapiens, UniProt P06756+P18084); experiment: Inhibition of vitronectin binding to recombinant human alphaV-beta5 integrin; format: protein-complex assay
Method in brief: (§1)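 Isolated-integrin ELISA. Plates were coated by adsorption from neutral buffer with 1 µg mL^-1 integrin: recombinant human αvβ3, αvβ5 or αvβ6, or αIIbβ3 isolated from human platelets. The plate was blocked with BSA. Biotinylated ligand (1 µg mL^-1) was added with serial inhibitor dilutions: human serum vitronectin for αvβ3/αvβ5, fibronectin for αvβ6, fibrinogen for αIIbβ3. Bound biotin was detected with peroxidase anti-biotin and TMB.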

Integrin alpha-V/beta-6 [3] = biological target: T3, Integrin alpha-V/beta-6 (Homo sapiens, UniProt P06756+P18564); experiment: Inhibition of fibronectin binding to recombinant human alphaV-beta6 integrin; format: protein-complex assay; method in brief: as §1
Integrin alpha-V/beta-6 [4] = biological target: T3, Integrin alpha-V/beta-6; experiment: Inhibition of integrin alpha-v/beta-6 mediated UCLAP-3 cell adhesion to fibronectin; format: functional, cell-based
Integrin alpha-V/beta-5 [5] = biological target: T2, Integrin alpha-V/beta-5; experiment: Inhibition of integrin alpha-v/beta-5 mediated UCLAP-3 cell adhesion on vitronectin; format: functional, cell-based
Method in brief: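 UCLAP-3 human lung adenocarcinoma cells attach to vitronectin exclusively via αvβ5. Freshly harvested cells were plated on vitronectin-coated surfaces into serial inhibitor dilutions. Attachment was measured at 1 h by lysosomal hexosaminidase cell count. IC50 by curve fitting, mean of two independent determinations.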

[6] = biological target: Integrin alpha-IIb/beta-3 (Homo sapiens, UniProt P05106+P08514); experiment: Inhibition of fibrinogen binding to human platelet glycoprotein alpha IIb beta3 integrin
Integrin alpha-V/beta-3 [7] = biological target: T1, Integrin alpha-V/beta-3; experiment: Inhibition of vitronectin binding to recombinant human alphaV-beta3 integrin; format: protein-complex assay; method in brief: as §1

T2 sequence (P06756 31-889 limits assumed): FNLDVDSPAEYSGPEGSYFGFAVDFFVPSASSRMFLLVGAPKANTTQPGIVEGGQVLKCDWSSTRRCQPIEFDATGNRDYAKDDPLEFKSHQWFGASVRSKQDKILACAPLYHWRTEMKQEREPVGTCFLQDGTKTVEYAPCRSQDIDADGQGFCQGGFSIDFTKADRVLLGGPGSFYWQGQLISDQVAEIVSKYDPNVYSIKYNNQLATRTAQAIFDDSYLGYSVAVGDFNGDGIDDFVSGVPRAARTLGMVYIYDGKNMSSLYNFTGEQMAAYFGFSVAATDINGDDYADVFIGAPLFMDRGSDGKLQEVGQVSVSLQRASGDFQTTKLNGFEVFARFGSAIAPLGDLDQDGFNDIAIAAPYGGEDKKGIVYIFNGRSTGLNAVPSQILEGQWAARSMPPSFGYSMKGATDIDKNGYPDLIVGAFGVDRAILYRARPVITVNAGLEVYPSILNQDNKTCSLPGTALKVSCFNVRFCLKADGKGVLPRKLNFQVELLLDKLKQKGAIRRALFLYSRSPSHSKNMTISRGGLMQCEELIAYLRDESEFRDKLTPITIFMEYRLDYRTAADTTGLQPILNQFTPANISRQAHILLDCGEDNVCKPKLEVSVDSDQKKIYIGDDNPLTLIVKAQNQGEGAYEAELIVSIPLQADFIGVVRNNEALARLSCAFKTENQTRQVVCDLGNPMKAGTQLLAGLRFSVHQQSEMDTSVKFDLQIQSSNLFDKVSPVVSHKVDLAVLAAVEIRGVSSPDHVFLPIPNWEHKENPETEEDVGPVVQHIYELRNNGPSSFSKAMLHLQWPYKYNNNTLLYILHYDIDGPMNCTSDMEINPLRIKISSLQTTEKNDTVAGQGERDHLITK
T2 sequence (P06756 891-1048 limits assumed): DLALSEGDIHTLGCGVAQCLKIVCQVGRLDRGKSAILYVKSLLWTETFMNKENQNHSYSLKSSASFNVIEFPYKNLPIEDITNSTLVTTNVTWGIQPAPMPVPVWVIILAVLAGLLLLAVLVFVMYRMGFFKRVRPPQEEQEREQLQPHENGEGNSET
T2 sequence (P18084 24-799 limits assumed): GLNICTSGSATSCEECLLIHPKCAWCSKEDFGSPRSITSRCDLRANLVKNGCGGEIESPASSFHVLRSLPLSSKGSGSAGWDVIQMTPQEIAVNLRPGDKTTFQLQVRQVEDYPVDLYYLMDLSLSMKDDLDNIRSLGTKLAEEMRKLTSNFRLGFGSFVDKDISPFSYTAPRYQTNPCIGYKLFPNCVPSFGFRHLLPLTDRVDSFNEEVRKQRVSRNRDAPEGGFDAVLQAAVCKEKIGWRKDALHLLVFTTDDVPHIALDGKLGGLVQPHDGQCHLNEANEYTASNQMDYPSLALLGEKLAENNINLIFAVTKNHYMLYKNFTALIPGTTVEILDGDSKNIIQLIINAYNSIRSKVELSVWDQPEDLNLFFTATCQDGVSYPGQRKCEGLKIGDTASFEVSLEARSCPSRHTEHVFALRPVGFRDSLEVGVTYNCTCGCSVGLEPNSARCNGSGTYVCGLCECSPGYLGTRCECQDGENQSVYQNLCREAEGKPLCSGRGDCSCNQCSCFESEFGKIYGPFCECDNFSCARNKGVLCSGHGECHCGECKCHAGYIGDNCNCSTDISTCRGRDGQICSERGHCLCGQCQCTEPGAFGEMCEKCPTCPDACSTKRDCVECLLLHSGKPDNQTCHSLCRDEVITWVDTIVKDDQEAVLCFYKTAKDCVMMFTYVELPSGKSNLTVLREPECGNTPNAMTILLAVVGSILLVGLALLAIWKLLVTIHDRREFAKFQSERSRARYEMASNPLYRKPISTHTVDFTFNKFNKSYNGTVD
T3 sequence (P06756 31-889 limits assumed): as the sequence (P06756 31-889 limits assumed) above
T3 sequence (P06756 891-1048 limits assumed): as the sequence (P06756 891-1048 limits assumed) above
T3 sequence (P18564 22-788 limits assumed): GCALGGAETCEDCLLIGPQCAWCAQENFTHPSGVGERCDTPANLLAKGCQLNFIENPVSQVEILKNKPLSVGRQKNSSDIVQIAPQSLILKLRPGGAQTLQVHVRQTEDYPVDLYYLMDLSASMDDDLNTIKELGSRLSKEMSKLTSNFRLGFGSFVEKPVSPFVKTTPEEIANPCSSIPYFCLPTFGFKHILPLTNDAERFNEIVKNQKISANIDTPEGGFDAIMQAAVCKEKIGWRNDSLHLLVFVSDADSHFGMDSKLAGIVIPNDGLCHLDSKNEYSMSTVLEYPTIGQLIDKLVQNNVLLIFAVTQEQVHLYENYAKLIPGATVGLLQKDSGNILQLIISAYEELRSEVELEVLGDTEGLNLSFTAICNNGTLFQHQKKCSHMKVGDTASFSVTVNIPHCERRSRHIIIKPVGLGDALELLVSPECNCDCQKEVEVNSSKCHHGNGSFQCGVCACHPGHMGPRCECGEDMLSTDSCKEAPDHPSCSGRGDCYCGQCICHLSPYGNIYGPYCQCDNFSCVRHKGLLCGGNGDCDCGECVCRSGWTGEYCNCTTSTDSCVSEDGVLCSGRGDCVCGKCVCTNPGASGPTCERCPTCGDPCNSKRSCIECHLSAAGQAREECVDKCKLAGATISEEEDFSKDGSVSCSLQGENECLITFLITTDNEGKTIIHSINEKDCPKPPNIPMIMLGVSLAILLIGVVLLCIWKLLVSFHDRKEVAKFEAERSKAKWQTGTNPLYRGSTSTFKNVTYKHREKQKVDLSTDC
Chain of Integrin alpha-IIb/beta-3 (P05106 27-788 limits assumed): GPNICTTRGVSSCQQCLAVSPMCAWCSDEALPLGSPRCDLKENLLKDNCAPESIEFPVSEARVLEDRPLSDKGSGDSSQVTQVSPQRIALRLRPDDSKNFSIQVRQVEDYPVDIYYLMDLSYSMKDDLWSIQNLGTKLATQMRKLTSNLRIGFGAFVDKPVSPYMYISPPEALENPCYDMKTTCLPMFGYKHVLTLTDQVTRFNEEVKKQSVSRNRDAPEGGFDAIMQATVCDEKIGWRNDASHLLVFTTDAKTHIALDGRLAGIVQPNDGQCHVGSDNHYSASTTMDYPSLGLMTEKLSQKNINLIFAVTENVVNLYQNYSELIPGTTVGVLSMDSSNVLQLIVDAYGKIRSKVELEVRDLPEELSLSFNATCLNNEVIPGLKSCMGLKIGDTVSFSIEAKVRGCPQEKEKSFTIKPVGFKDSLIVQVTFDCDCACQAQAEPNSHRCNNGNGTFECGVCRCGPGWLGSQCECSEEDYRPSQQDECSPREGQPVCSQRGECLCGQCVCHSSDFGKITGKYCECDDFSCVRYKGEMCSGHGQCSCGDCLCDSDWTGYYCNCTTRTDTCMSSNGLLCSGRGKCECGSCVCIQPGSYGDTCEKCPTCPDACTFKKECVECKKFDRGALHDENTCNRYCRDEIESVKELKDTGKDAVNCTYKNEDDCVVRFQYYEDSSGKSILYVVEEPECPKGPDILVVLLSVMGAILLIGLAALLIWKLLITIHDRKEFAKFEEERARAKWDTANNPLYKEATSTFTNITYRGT
Chain of Integrin alpha-IIb/beta-3 (P08514 32-887 limits assumed): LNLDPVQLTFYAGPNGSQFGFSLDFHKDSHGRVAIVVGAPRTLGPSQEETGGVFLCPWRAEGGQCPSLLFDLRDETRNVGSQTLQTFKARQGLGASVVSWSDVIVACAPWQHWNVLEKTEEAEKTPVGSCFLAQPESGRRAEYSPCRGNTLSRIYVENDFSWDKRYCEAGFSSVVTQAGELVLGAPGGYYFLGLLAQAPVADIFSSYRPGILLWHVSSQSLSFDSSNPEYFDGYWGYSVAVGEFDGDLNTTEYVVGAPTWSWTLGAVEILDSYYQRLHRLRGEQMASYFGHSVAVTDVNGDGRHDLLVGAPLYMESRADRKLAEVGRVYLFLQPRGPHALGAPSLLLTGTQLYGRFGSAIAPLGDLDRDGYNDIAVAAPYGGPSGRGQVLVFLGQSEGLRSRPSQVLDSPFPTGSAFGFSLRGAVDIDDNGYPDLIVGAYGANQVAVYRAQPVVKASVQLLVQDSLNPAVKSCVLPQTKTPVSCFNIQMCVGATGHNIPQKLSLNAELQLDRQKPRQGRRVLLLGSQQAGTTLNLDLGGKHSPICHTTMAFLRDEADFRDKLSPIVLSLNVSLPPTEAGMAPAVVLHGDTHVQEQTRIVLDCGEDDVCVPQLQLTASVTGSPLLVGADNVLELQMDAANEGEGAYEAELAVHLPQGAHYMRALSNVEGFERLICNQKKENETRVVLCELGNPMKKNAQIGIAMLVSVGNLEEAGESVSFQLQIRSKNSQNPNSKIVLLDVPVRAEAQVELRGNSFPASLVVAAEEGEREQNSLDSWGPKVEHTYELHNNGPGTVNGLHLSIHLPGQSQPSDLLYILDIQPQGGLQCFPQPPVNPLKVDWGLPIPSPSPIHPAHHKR
Chain of Integrin alpha-IIb/beta-3 (P08514 891-1039 limits assumed): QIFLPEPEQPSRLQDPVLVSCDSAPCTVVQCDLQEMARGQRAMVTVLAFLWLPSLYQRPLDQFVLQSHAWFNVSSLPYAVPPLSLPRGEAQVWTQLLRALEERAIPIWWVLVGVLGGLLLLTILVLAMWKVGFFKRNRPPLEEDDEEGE
T1 sequence (P05106 27-788 limits assumed): as the sequence (P05106 27-788 limits assumed) above
T1 sequence (P06756 31-889 limits assumed): as the sequence (P06756 31-889 limits assumed) above
T1 sequence (P06756 891-1048 limits assumed): as the sequence (P06756 891-1048 limits assumed) above

| Compound | IC50 (Integrin alpha-V/beta-3 [1]) | IC50 (Integrin alpha-V/beta-5 [2]) | IC50 (Integrin alpha-V/beta-6 [3]) | IC50 (Integrin alpha-V/beta-6 [4]) | IC50 (Integrin alpha-V/beta-5 [5]) | IC50 [6] | IC50 (Integrin alpha-V/beta-3 [7]) |
| --- | --- | --- | --- | --- | --- | --- | --- |
| C[C@H]1C(=O)N[C@@H](CCCN=C(N)N)C(=O)NCC(=O)N[C@@H](CC(=O)O)C(=O)N[C@H](Cc2ccccc2)C(=O)N1C | 3900 nM | 662 nM | 2400 nM | 37000 nM | 1300 nM | 6000 nM |  |
| N=C(N)NCCCCC(=O)NNC(=O)NC(CC(=O)O)c1ccccc1 (centres undefined) | > 50000 nM | 26 nM | 460 nM | 9600 nM | 43000 nM |  |  |
| Cc1ccnc(NCCCC(=O)NCC(=O)NC(CC(=O)O)c2ccc(-c3cccc4ccccc34)cc2)c1 (centres undefined) | 3000 nM | 5170 nM | 0.04 nM | 200 nM | 20000 nM | 4230 nM | 8 nM |
| Cc1ccnc(NCCCCC(=O)NNC(=O)NC(CC(=O)O)c2cc(Cl)cc(Cl)c2)c1 (centres undefined) | 12000 nM | 2500 nM | 1.7 nM | 300 nM | 5000 nM | > 10000 nM | 64 nM |
| Cc1ccnc(NCCCCC(=O)NNC(=O)CC(CC(=O)O)c2ccc(-c3ccccc3)cc2)c1 (centres undefined) | 970 nM | 8700 nM | 53 nM | 3800 nM | 24000 nM | 3000 nM | 4 nM |
| Cc1ccnc(NCCCCCCC(=O)NC(CC(=O)O)c2cccc([N+](=O)[O-])c2)c1 (centres undefined) | > 50000 nM | 1600 nM | 61 nM | 2100 nM | 21000 nM | 580 nM | 53 nM |
| Cc1ccnc(NCCCCC(=O)NCC(=O)NC(CC(=O)O)c2cc(Cl)cc(Cl)c2)c1 (centres undefined) | 16000 nM | 350 nM | 0.4 nM | 300 nM | 2000 nM | > 10000 nM | 53 nM |
| Cc1ccnc(NCCCC(=O)NCC(=O)NC(CC(=O)O)c2cccc(OC(F)(F)F)c2)c1 (centres undefined) | 24000 nM | 39 nM | 0.15 nM | 30 nM | 27000 nM | > 10000 nM | 14 nM |
| Cc1ccnc(NCCCCC(=O)NNC(=O)CC(CC(=O)O)c2cc(Cl)cc(Cl)c2)c1 (centres undefined) | 20000 nM | 5700 nM | 44 nM | 1600 nM | 18000 nM | > 10000 nM | 6 nM |
| O=C(O)CC(NC(=O)CNC(=O)CCCCNc1ccccn1)c1ccc(-c2ccccc2)cc1 (centres undefined) | 9500 nM | 2670 nM | 0.6 nM | 100 nM | 26000 nM | 4050 nM | 0.45 nM |
| O=C(O)CC(NC(=O)CNC(=O)CCCNc1ccccn1)c1cccc([N+](=O)[O-])c1 (centres undefined) | 6900 nM | 42 nM | 4 nM | 90 nM | 1200 nM | 7300 nM | 13 nM |
